Laboratory results as given in ChEMBL document CHEMBL5030567, “Macrocyclic Inhibitors of HGF-Activating Serine Proteases Overcome Resistance to Receptor Tyrosine Kinase Inhibitors and Block Lung Cancer Progression” (J Med Chem, 2021).
pIC50: −log10 of the molar value.

Assays:
[1] = Stability in human plasma assessed as half life; type: ADME, cell-free
[2] = Stability in mouse plasma assessed as half life; type: ADME, cell-free
[3] = Plasma protein binding in mouse assessed as unbound fraction; type: ADME, cell-free
Prothrombin = Prothrombin (Homo sapiens, UniProt P00734); assay: Inhibition of recombinant thrombin (unknown origin) using D-Phe-Pip-Arg-pNA as substrate preincubated for 30 mins followed by substrate addition by chromogenic assay
[4] = Half life in mouse plasma at 20 mg/kg, ip; type: ADME, organism-based
Coagulation factor X = Coagulation factor X (Homo sapiens, UniProt P00742); assay: Inhibition of recombinant C-terminal 10His-tagged human coagulation factor 10a (Leu24 to Lys488 residues) expressed in baculovirus infected Sf9 insect cells using Bz-Ile-Glu-Gly-Arg-pNA as substrate preincubated for 30 mins followed by substrate addition by chromogenic assay
[5] = target: T1, Hepatocyte growth factor activator serine protease (Homo sapiens, UniProt Q04756); assay: Inhibition of recombinant human HGFA serine protease domain using Boc-QLR-AMC as substrate preincubated for 30 mins followed by substrate addition by fluorescence based assay
T1 sequence (Q04756 whole entry): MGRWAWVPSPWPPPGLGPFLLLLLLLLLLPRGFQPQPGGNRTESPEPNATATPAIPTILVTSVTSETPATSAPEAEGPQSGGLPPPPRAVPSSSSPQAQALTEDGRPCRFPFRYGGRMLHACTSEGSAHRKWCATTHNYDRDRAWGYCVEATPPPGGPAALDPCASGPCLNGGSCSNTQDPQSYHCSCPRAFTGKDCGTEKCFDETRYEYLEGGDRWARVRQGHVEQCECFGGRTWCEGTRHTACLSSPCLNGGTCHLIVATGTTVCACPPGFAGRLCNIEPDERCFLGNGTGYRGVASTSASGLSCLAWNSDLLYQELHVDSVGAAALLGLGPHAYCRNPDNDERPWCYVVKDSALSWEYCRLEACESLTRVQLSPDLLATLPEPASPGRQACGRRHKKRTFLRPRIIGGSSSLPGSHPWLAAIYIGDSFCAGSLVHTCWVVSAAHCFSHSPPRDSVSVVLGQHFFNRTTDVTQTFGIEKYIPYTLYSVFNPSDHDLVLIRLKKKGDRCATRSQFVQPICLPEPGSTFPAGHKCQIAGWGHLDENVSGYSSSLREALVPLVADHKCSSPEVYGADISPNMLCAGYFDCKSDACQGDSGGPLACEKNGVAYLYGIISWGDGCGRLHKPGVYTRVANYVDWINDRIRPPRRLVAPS
In short: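 Inhibitor in 11-point serial dilution (0-20 µM final, 2% DMSO) pre-incubated 30 min at room temperature with enzyme in TNC buffer (25 mM Tris, 150 mM NaCl, 5 mM CaCl2, 0.01% Triton X-100, pH 8). […] Hepsin activated beforehand 24 h at 37°C. Fluorescence ex 380/em 460 nm kinetic; four-parameter fit of velocities; mean of three experiments.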

SMILES | t1/2 [1] [h] | t1/2 [2] [h] | fraction unbound [3] | pIC50 (Prothrombin) | t1/2 ([4]; in vivo, 20 mg/kg) [h] | pIC50 (Coagulation factor X) | pIC50 [5] | half-life ([4]; plasma) [h]
CC(=O)N[C@H]1CC(=O)NCCCC[C@@H](C(=O)N[C@@H](CCCNC(=N)N)C(=O)c2nc3ccccc3s2)NC(=O)[C@H](C(C)C)NC1=O | > 4.818 | > 4.818 | – | – | – | – | – | –
CC(=O)N[C@H]1CCCCNC(=O)CC[C@@H](C(=O)N[C@@H](CCCNC(=N)N)C(=O)c2nc3ccccc3s2)NC(=O)[C@H](CC(C)C)NC1=O | > 4.82 | 4.57 | 0.184 | < 4.70 | 0.71 | – | – | –
CC(=O)N[C@H]1CCCCNC(=O)CC[C@@H](C(=O)N[C@@H](CCCNC(=N)N)C(=O)c2nc3ccccc3s2)NC(=O)[C@H](CCCNC(=N)N)NC1=O | 2.52 | 2.6 | 0.259 | < 4.70 | – | 6.81 | – | –
CSCC[C@@H]1NC(=O)[C@@H](NC(C)=O)CC(=O)NCCCC[C@@H](C(=O)N[C@@H](CCCNC(=N)N)C(=O)c2nc3ccccc3s2)NC1=O | > 4.818 | > 4.818 | – | – | – | – | – | –
CC(=O)N[C@H]1CC(=O)NCCCC[C@@H](C(=O)N[C@@H](CCCNC(=N)N)C(=O)c2nccs2)NC(=O)[C@H](CC(C)C)NC1=O | > 4.818 | > 4.818 | – | – | – | – | < 4.70 | –
CC(=O)N[C@H]1CC(=O)N(C)CCCC[C@@H](C(=O)N[C@@H](CCCNC(=N)N)C(=O)c2nc3ccccc3s2)NC(=O)[C@H](CC(C)C)NC1=O | > 4.82 | > 4.82 | – | – | – | – | 4.92 | 0.553
CC(=O)N[C@H]1CC(=O)NCCCC[C@@H](C(=O)N[C@@H](CCCNC(=N)N)C(=O)c2nc3ccccc3s2)NC(=O)[C@H](CCC(N)=O)NC1=O | > 4.818 | > 4.818 | – | – | – | < 4.70 | – | –
CC(=O)N[C@H]1CC(=O)NCCCC[C@@H](C(=O)N[C@@H](CCCNC(=N)N)C(=O)c2nc3ccccc3s2)NC(=O)CNC1=O | > 4.818 | > 4.818 | – | – | – | – | – | –
CC(=O)N[C@H]1CC(=O)NCCCC[C@@H](C(=O)N[C@@H](CCCNC(=N)N)C(=O)c2nc3ccccc3s2)NC(=O)[C@H](Cc2ccc(O)cc2)NC1=O | > 4.818 | 4.613 | – | – | – | – | < 4.70 | –
CC(=O)N[C@H]1CC(=O)NCCCC[C@@H](C(=O)N[C@@H](CCCNC(=N)N)C(=O)c2nc3ccccc3s2)NC(=O)[C@H](CC(N)=O)NC1=O | > 4.818 | > 4.818 | – | – | – | – | – | –
CC(=O)N[C@H]1CC(=O)NCCCC[C@@H](C(=O)N[C@@H](CCCNC(=N)N)C(=O)c2nc3ccccc3s2)NC(=O)[C@H](C)NC1=O | 3.602 | 4.353 | – | – | – | < 4.70 | – | –
